This is an account of results in ChEMBL document CHEMBL1139173, “Novel selective human mitochondrial kinase inhibitors: design, synthesis and enzymatic activity” (Bioorg Med Chem, 2007).

Active and inactive are the calls of the source. The rule behind the calls is not given here.

A short description of data set [1]: Toxicity against human fibroblast cells assessed as alteration of cellular viability upto 60 uM. The format is cell-based. The method, boiled down:
(§1)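 Primary fibroblasts from healthy-volunteer forearm skin biopsies were used stationary. They were kept at 37 °C in 5% CO₂ in one of two media: permissive DMEM UP (4.5 g/l glucose, 10% FCS, 50 µg/ml uridine) or restrictive GAL (glucose-free RPMI, 50 µM galactose, 10% dialyzed FCS). Cells were exposed to a range of concentrations for 1 week. Viability was counted by trypan blue exclusion.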

A short description of data set [2]: Toxicity assessed as inhibition of mitochondrial function in human fibroblasts above 100 uM. The data set is classed as cell-based. As to conditions: fibroblast. In short, it runs like this: as §1
The next data set concerns the target T1, Thymidine kinase (Human alphaherpesvirus 1, UniProt Q9QNF7).
T1 sequence (Q9QNF7 whole entry): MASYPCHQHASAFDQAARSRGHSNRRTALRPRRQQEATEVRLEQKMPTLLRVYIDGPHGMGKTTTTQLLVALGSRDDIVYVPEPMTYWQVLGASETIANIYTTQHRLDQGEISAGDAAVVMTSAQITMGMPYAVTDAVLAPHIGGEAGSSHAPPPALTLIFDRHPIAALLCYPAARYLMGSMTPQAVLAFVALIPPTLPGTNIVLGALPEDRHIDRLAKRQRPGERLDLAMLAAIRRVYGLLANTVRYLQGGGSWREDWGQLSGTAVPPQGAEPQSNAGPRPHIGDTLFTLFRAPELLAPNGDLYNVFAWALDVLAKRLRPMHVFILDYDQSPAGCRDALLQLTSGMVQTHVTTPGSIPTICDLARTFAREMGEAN
Nature of the data set: Inhibition of HSV1 TK assessed as [methyl-3H]dThd phosphorylation. In short, it runs like this:
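Purified recombinant GST-fusion kinases (from pGEX-5X-1 cDNAs) assayed in 50 mM Tris–HCl pH 8.0, 2.5 mM MgCl₂, 10 mM DTT, 0.5 mM CHAPS, 3 mg/mL BSA, 2.5 mM ATP, 0.25 µCi [methyl-³H]dThd (2 µM), ± varying inhibitor levels, 37 °C for 30 min. Reactions spotted on DE-81 filter disks, washed, and counted by scintillation. IC50 is the concentration halving dThd phosphorylation.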

Data set [3] can be described thus: Toxicity against human fibroblast cells assessed as alteration of mitochondrial function up to 60 uM. The data set is classed as cell-based. The method, boiled down: as §1
Data set [4] deals with Fibroblast. Put plainly: Decrease in nuclear DNA in human fibroblasts at 100 uM. The format is functional. Also noted: scale not given: the % may be the effect or the level left.
For data set [5], the target named is T2, Deoxyguanosine kinase, mitochondrial (Homo sapiens, UniProt Q16854).
T2 sequence (Q16854 whole entry): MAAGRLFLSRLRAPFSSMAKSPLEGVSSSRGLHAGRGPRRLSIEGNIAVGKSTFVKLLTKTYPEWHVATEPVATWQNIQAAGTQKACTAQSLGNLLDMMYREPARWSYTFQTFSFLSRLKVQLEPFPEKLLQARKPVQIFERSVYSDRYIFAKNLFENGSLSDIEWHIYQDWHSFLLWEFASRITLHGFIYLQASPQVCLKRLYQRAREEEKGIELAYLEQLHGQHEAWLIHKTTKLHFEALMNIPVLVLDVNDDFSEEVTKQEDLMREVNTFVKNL
Nature of the data set: Inhibition of human fibroblast mitochondrial deoxyguanosine kinase. The method, boiled down:
(§2)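 Done on mitochondria isolated from human fibroblasts rather than on recombinant enzymes. TK2 activity was measured with dThd or dCyd as substrate. dGK activity was measured as a control. Read-out was IC50.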

The subject of data set [6] is Fibroblast. Nature of the data set: Decrease in cytochrome c oxidase to succinate dehydrogenase ratio in human fibroblasts. The format is functional, cell-based. In short, it runs like this:
(§3)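 Stationary normal skin fibroblasts were exposed to various concentrations for one week in permissive medium (glucose, uridine, 10% FCS). Cytochrome c oxidase (complex IV) and succinate dehydrogenase (complex II) activities were then assayed. COX/SDH ratios were calculated, with SDH as the mtDNA-independent control.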

The target of data set [7] is Deoxyguanosine kinase, mitochondrial (Homo sapiens) (UniProt Q16854). Put plainly: Inhibition of human fibroblast mitochondrial deoxyguanosine kinase.
For data set [8], the target named is T3, Thymidine kinase 2, mitochondrial (Homo sapiens, UniProt O00142).
T3 sequence (O00142 whole entry): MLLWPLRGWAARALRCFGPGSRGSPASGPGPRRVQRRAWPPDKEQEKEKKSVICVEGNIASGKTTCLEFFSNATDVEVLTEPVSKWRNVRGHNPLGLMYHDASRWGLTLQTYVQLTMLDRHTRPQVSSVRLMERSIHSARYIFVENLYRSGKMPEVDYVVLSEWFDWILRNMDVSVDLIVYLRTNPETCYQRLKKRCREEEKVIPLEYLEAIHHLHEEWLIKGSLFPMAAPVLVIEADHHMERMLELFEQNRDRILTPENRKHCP
Put plainly: Inhibition of human fibroblast mitochondrial TK2 using dCyd substrate. The method, boiled down:
as §2

Data set [9] can be described thus: Toxicity assessed as inhibition of mitochondrial function in normal fibroblasts upto 100 uM. The format is cell-based. To be noted: human, fibroblast. In short, it runs like this: as §1
Data set [10] concerns the target T3, Thymidine kinase 2, mitochondrial. Put plainly: Inhibition of human fibroblast mitochondrial TK2 using dThd substrate. In short, it runs like this:
as §2

The species entered for a further data set is Homo sapiens. Nature of the data set: Inhibition of human fibroblast mitochondrial cytochrome c oxidase. The method, boiled down: as §3

A word on the IC50: it is the concentration at which inhibition is half-maximal. As for `CCCCCCCCCC(=O)O[C@H]1[C@H](O)[C@@H](CO)O[C@H]1n1cc(/C=C/Br)c(=O)[nH]c1=O`, the Activity result in data set [1] was “Non-toxic”; in [2], “Toxic”; in data set [3], “Not Active”; with Fibroblast [4], 50%; in data set [9], “Active”. Moreover, the IC50 was over 1000 µM at Thymidine kinase; over 1000 µM in data set [5]; over 1000 µM in [7]; 97 µM in data set [8]; 40 µM in data set [10]. The outcome with Fibroblast [6] and in the data set listed under Homo sapiens was Active.
